For data set [1], the system named is Nakaseomyces glabratus. Description: Antifungal activity against Candida glabrata ATCC 48435 assessed as growth inhibition after 48 hrs by broth microdilution relative to control. It counts as functional. The gist of the method: (§1)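 Broth microdilution against yeast; incubation at 35 °C for 48 h. Growth read by visual turbidity versus antifungal-free control wells and by absorbance at 530 nm. MIC₅₀ taken as the lowest level giving a prominent visual decrease in turbidity plus >50% growth reduction versus no-antifungal controls. Values in µg/mL; partial inhibition (e.g. 25%) noted where below threshold.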

Another data set deals with Candida albicans. Description: Antifungal activity against Candida albicans ATCC 10231 assessed as growth inhibition after 48 hrs by broth microdilution relative to control. In kind it is functional. The gist of the method: as §1
(In general: Broth dilution looks for growth in wells or tubes with falling amounts of substance.)

The test system of data set [2] is Cryptococcus neoformans. The data set is described as follows: Antifungal activity against Cryptococcus neoformans ATCC 36556 assessed as growth inhibition after 48 hrs by broth microdilution relative to control. In kind it is functional. The gist of the method:
as §1

A short description of data set [3]: Cytotoxicity against Sylvilagus floridanus CCL68 cells after 24 hrs by MTT assay. In kind it is cell-based. The method in brief:
(§2)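 Tetrazolium (MTT-type) proliferation assay on noncancerous Vero and rabbit skin cells. Compounds diluted in media to 200, 100, 50 and 25 µg/ml; 24 h exposure at 37 °C, 5% CO₂. Dye added for 1–4 h, then stop solution 1 h at room temperature; formazan read at 570 nm. Viability given as % of 1% DMSO no-drug wells; saponin as cell-death control; triplicate, mean ± SD.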
(Tetrazolium dyes change colour on reduction, which living cells bring about.)

The next data set has as its system Vero. Description: Cytotoxicity against african green monkey Vero cells after 24 hrs by MTT assay. It counts as cell-based. As to conditions: chlorocebus sabaeus. The gist of the method:
as §2

For data set [4], the system named is Cryptococcus neoformans. The data set is described as follows: Antifungal activity against Cryptococcus neoformans ATCC 36556 after 48 hrs by broth microdilution technique. It counts as functional. As to conditions: ATCC 36556, 48 h. The method in brief:
as §1

Data set [5] relates to Nakaseomyces glabratus. The data set is described as follows: Antifungal activity against Candida glabrata ATCC 48435 after 48 hrs by broth microdilution technique. It counts as functional. Particulars: ATCC 48435, 48 h. The gist of the method:
as §1

Converted amounts (≈) assume the structure as drawn. A value given as a limit tells only on which side of the number the result lay.

Take `CC(C)CCC[C@@H](C)[C@H]1CC[C@H]2[C@@H]3CC[C@H]4C[C@@H](O[C@@H]5O[C@H](CO)[C@@H](O)[C@H](O)[C@H]5O)CC[C@]4(C)[C@H]3CC[C@]12C`: the “growth inhibition (GI)” value with Nakaseomyces glabratus [1], in the data set with Candida albicans and with Cryptococcus neoformans [2] was under 50% each time.
In the case of `CC(C)CCC[C@@H](C)[C@H]1CC[C@H]2[C@@H]3CC[C@H]4C[C@@H](O[C@@H]5O[C@H](CO)[C@@H](O)[C@H](O)[C@H]5O)[C@H](O)C[C@]4(C)[C@H]3CC[C@]12C`, the “growth inhibition (GI)” value with Nakaseomyces glabratus [1], with Candida albicans and with Cryptococcus neoformans [2] was under 50% throughout.
For `CC(C)CCC[C@@H](C)[C@H]1CC[C@H]2[C@@H]3CC[C@H]4C[C@@H](O[C@H]5O[C@H](CO)[C@@H](O)[C@H](O)[C@H]5O)CC[C@]4(C)[C@H]3CC[C@]12C`, the “growth inhibition (GI)” value with Nakaseomyces glabratus [1], with Candida albicans and in the data set with Cryptococcus neoformans [2] was under 50% throughout.
Consider `CC(C)CCC[C@@H](C)[C@H]1CC[C@H]2[C@@H]3CC[C@H]4C[C@@H](O)CC[C@]4(C)[C@H]3CC[C@]12C`, for which the “growth inhibition (GI)” value in the data set with Nakaseomyces glabratus [1], in the data set with Candida albicans and in the data set with Cryptococcus neoformans [2] was under 50% throughout.
`CC(C)CCC[C@@H](C)[C@H]1CC[C@H]2[C@@H]3CC[C@H]4C[C@@H](O[C@H]5O[C@H](CO)[C@@H](O[C@H]6O[C@H](CO)[C@@H](O)[C@H](O)[C@H]6O)[C@H](O)[C@H]5O)[C@H](O)C[C@]4(C)[C@H]3CC[C@]12C`: the “growth inhibition (GI)” value with Nakaseomyces glabratus [1], in the data set with Candida albicans and with Cryptococcus neoformans [2] was under 50% each time.
As to `C[C@@H]1CC[C@]2(C[C@H]3C[C@H]4[C@@H]5CC[C@H]6C[C@@H](O[C@@H]7O[C@H](CO)[C@@H](O)[C@H](O)[C@H]7O)[C@H](O)C[C@]6(C)[C@H]5CC[C@]4(C)[C@H]3[C@@H]2C)OC1`, the “growth inhibition (GI)” value in the data set on Nakaseomyces glabratus [1], in the data set with Candida albicans and in the data set with Cryptococcus neoformans [2] was under 50% each time.
As for `C[C@@H]1CC[C@]2(C[C@H]3C[C@H]4[C@@H]5CC[C@H]6C[C@@H](O[C@@H]7O[C@H](CO)[C@@H](O[C@@H]8O[C@H](CO)[C@@H](O)[C@H](O)[C@H]8O)[C@H](O)[C@H]7O)[C@H](O)C[C@]6(C)[C@H]5CC[C@]4(C)[C@H]3[C@@H]2C)OC1`, the Activity entry (in data set [3]; with Vero) was “Non-toxic” throughout.
In the case of `C[C@@H]1CC[C@@]2(OC1)O[C@H]1C[C@H]3[C@@H]4CC[C@H]5C[C@@H](O[C@H]6O[C@H](CO)[C@@H](O)[C@H](O)[C@H]6O)[C@H](O)C[C@]5(C)[C@H]4CC[C@]3(C)[C@H]1[C@@H]2C`, the “growth inhibition (GI)” value in the data set on Nakaseomyces glabratus [1], in the data set on Candida albicans and in the data set with Cryptococcus neoformans [2] was under 50% in each case.
On to `C[C@@H]1CC[C@]2(C[C@H]3C[C@H]4[C@@H]5CC[C@H]6C[C@@H](O[C@H]7O[C@H](CO)[C@@H](O[C@H]8O[C@H](CO)[C@@H](O)[C@H](O)[C@H]8O)[C@H](O)[C@H]7O)[C@H](O)C[C@]6(C)[C@H]5CC[C@]4(C)[C@H]3[C@@H]2C)OC1`, for which the “growth inhibition (GI)” value in the data set with Nakaseomyces glabratus [1], in the data set on Candida albicans and in the data set on Cryptococcus neoformans [2] was under 50% in each case.
As for `CC(C)CCC[C@@H](C)[C@H]1CC[C@H]2[C@@H]3CC[C@H]4C[C@@H](O[C@H]5O[C@H](CO)[C@@H](O)[C@H](O)[C@H]5O)[C@H](O)C[C@]4(C)[C@H]3CC[C@]12C`, the “growth inhibition (GI)” value in the data set on Nakaseomyces glabratus [1], with Candida albicans and with Cryptococcus neoformans [2] was under 50% in each case.
In the case of `CC(C)CCC[C@@H](C)[C@H]1CC[C@H]2[C@@H]3CC[C@H]4C[C@@H](O[C@H]5O[C@H](CO)[C@@H](O[C@H]6O[C@H](CO)[C@@H](O)[C@H](O)[C@H]6O)[C@H](O)[C@H]5O)CC[C@]4(C)[C@H]3CC[C@]12C`, the “growth inhibition (GI)” value in the data set with Nakaseomyces glabratus [1], with Candida albicans and with Cryptococcus neoformans [2] was under 50% in each case.
For `CC(C)CCC[C@@H](C)[C@H]1CC[C@H]2[C@@H]3CC[C@H]4C[C@@H](O[C@@H]5O[C@H](CO)[C@@H](O[C@@H]6O[C@H](CO)[C@@H](O)[C@H](O)[C@H]6O)[C@H](O)[C@H]5O)CC[C@]4(C)[C@H]3CC[C@]12C`, the “growth inhibition (GI)” value in the data set on Candida albicans is listed as under 50%. Besides, the MIC50 with Cryptococcus neoformans [4] and against Nakaseomyces glabratus [5] was over 125 µg/mL each time.
On to `CC(C)CCC[C@@H](C)[C@H]1CC[C@H]2[C@@H]3CC[C@H]4C[C@@H](O[C@@H]5O[C@H](CO)[C@@H](O[C@H]6O[C@H](CO)[C@@H](O)[C@H](O)[C@H]6O)[C@H](O)[C@H]5O)CC[C@]4(C)[C@H]3CC[C@]12C`, for which the Activity result (in data set [3]; with Vero) was “Non-toxic” each time. Besides, the “growth inhibition (GI)” value with Candida albicans is under 50%. Besides, the MIC50 against Cryptococcus neoformans [4] and in the data set with Nakaseomyces glabratus [5] was 4 µg/mL (≈ 5.61 µM) throughout.
With `CC(C)CCC[C@@H](C)[C@H]1CC[C@H]2[C@@H]3CC[C@H]4C[C@@H](O[C@@H]5O[C@H](CO)[C@@H](O[C@@H]6O[C@H](CO)[C@@H](O)[C@H](O)[C@H]6O)[C@H](O)[C@H]5O)[C@H](O)C[C@]4(C)[C@H]3CC[C@]12C`, the Activity entry (in data set [3]; with Vero) was “Toxic” in each case. Further, the “growth inhibition (GI)” value in the data set with Candida albicans is listed as under 50%. Also, the values for the MIC50 in the data set on Cryptococcus neoformans [4] and against Nakaseomyces glabratus [5] were 4 µg/mL (≈ 5.49 µM) and 8 µg/mL (≈ 11 µM), respectively.
As for `CC(C)CCC[C@@H](C)[C@H]1CC[C@H]2[C@@H]3CC[C@H]4C[C@@H](O[C@@H]5O[C@H](CO)[C@@H](O[C@H]6O[C@H](CO)[C@@H](O)[C@H](O)[C@H]6O)[C@H](O)[C@H]5O)[C@H](O)C[C@]4(C)[C@H]3CC[C@]12C`, the “growth inhibition (GI)” value with Nakaseomyces glabratus [1] and in the data set with Candida albicans was under 50% each time. In the data set with Cryptococcus neoformans [4], the MIC50 is 32 µg/mL (≈ 43.9 µM).
In the case of `CC(C)CCC[C@@H](C)[C@H]1CC[C@H]2[C@@H]3CC[C@H]4C[C@@H](O)[C@H](O)C[C@]4(C)[C@H]3CC[C@]12C`, the “growth inhibition (GI)” value in the data set with Nakaseomyces glabratus [1] is listed as under 50%; in the data set on Candida albicans, under 50%; with Cryptococcus neoformans [2] it was 25%. The MIC50 against Cryptococcus neoformans [4] is 32 µg/mL (≈ 79.1 µM).

One may read the MIC50 as an inhibitory concentration at the 50% level, which refers to growth in some studies and to a panel of isolates in others.

Source of the values: ChEMBL document CHEMBL1921697, “Antifungal activity of 2α,3β-functionalized steroids stereoselectively increases with the addition of oligosaccharides” (Bioorg Med Chem Lett, 2011).
